Source: ChEMBL document CHEMBL4387710, “Fragment-Based Discovery of an Apolipoprotein E4 (apoE4) Stabilizer” (J Med Chem, 2019)
Blank lines part the entries; values can stand above or below the compound they belong to. Active and inactive are the calls of the source. The calls are words filed in the database; no cut-off is given here.

Experiments:
Astrocyte [1] = assay: Antineuroinflammatory activity in human induced pluripotent stem cell-derived astrocytes harboring apolipoprotein E4/4 assessed reduction in TNFalpha/IL-1beta/IFNgamma-stimulated IL-8 secretion preincubated for 1 hr followed by TNFalpha/IL-1beta/IFNgamma stimulation and measured after 24 hrs; format: functional, cell-based
Homo sapiens [2] = species: Homo sapiens; assay: (§1) Binding affinity to human recombinant full-length N-terminal thrombin-recognition site-fused His6-tagged apolipoprotein E4 (1 to 299 residue) F257A/W246R/V269A/L279Q/V287E mutant expressed in Escherichia coli BL21-(DE3)-T1R cells assessed as change in melting temperature at 1 mM incubated for 15 mins by SYPRO orange dye-based thermal shift assay
Astrocyte [3] = assay: Antineuroinflammatory activity in human induced pluripotent stem cell-derived astrocytes harboring apolipoprotein E4/4 assessed reduction in TNFalpha/IL-1beta/IFNgamma-stimulated IL-6 secretion preincubated for 1 hr followed by TNFalpha/IL-1beta/IFNgamma stimulation and measured after 24 hrs; format: functional, cell-based
Astrocyte [4] = assay: Cytotoxicity against human induced pluripotent stem cell-derived astrocytes harboring apolipoprotein E4/4 assessed as effect on cell viability at 12.5 uM to 100 uM preincubated for 1 hr followed by TNFalpha/IL-1beta/IFNgamma stimulation and measured after 24 hrs by CellTiter-Glo luminescent cell viability assay; format: cell-based
[5] = Binding affinity to N-terminal thrombin-recognition site-fused His6-tagged human apolipoprotein E4 N-terminal domain without leader sequence (1 to 164 residues) expressed in Escherichia coli BL21-(DE3)-T1R cells by 13C-HSQC NMR spectroscopy
Homo sapiens [6] = species: Homo sapiens; assay: as §1, with “at 5” for “at 1”
Method in brief: (§2)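 Thermal shift assay: compound added at 5 mM to full-length mutant apoE protein (apoE4 or apoE3). Stabilization is reported as the shift in melting temperature, in degrees.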

[7] = Binding affinity to full-length human recombinant C-terminal FLAG/His-tagged apolipoprotein E4 expressed in HEK293-6E cells by surface plasmon resonance assay
[8] = Solubility of the compound in PBS by NMR method; format: physicochemical
[9] = Binding affinity to full-length human recombinant C-terminal FLAG/His-tagged apolipoprotein E3 expressed in HEK293-6E cells by surface plasmon resonance assay
[10] = (§3) Binding affinity to N-terminal thrombin-recognition site-fused His6-tagged human apolipoprotein E4 N-terminal domain without leader sequence (1 to 164 residues) expressed in Escherichia coli BL21-(DE3)-T1R cells by surface plasmon resonance analysis
Homo sapiens [11] = species: Homo sapiens; assay: as §3, with “cells assessed as breakdown of DMPG liposomes at 500 uM after 30 mins” for “cells”, “dynamic light scattering” for “surface plasmon resonance”
Method in brief: (§4)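 DMPG liposome breakdown assay: large DMPG liposomes incubated with apoE protein (N-terminal domain, or full-length wild-type from mammalian cells). Breakdown into smaller discoidal complexes is read as a fall in light-scattering intensity. Liposomes alone serve as control. Compound is tested as a dose series covering 15.6 to 500 μM.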

Homo sapiens [12] = species: Homo sapiens; assay: Binding affinity to full-length human recombinant C-terminal FLAG/His-tagged apolipoprotein E4 expressed in HEK293-6E cells assessed as breakdown of DMPG liposomes at 500 uM after 30 mins by dynamic light scattering analysis; format: cell-based; method in brief: as §4
Homo sapiens [13] = species: Homo sapiens; assay: as §1, with “apolipoprotein E3” for “apolipoprotein E4”, “at 5” for “at 1”; method in brief: as §2

Compound: CN(C)CCNC(=O)c1ccc(-c2cc(Cl)cc(C3(C(=N)N)CCC3)c2)cc1
Activity (Astrocyte [1]): Dose-dependent effect
ΔTm (Homo sapiens [2]): 4 °C
Activity (Astrocyte [3]): Dose-dependent effect
Activity (Astrocyte [4]): Non-Toxic
Kd [5]: < 5 µM

Compound: N=C(N)C1(c2cc(Cl)cc(-c3ccc(CN)cc3)c2)CCC1
Kd [5]: < 5 µM

Compound: N=C(N)C1(c2cc(Cl)cc(-c3ccccc3)c2)CCC1
Kd [5]: 230 µM

solubility [8]: ≥ 500 µM
Compound: N=C(N)C1(c2cccc(Cl)c2)CCC1
ΔTm (Homo sapiens [6]): 4 °C
Kd [7]: 233 µM
Kd [9]: 890 µM
Kd [10]: 205 µM
Activity (Homo sapiens [11]): Active
Activity (Homo sapiens [12]): Active
Kd [5]: 900 µM
ΔTm (Homo sapiens [13]): 0.5 °C

Compound: N=C(N)C1(c2cc(Cl)cc(-c3ccc(CO)c(Cl)c3)c2)CCC1
Kd [5]: 8 µM

Compound: CC(C)(O)c1ccc(-c2cc(Cl)cc(C3(C(=N)N)CCC3)c2)cc1
Kd [5]: 30 µM

Compound: CC(=O)NCc1ccc(-c2cc(Cl)cc(C3(C(=N)N)CCC3)c2)cc1
Kd [5]: 20 µM

Compound: CCNS(=O)(=O)c1ccc(-c2cc(Cl)cc(C3(C(=N)N)CCC3)c2)cc1
Kd [5]: 20 µM
